Measured values reported in the array DNA melting data of Ke et al. (doi:10.1101/2024.01.08.574731).

Assays:
[1] = folding enthalpy; higher = less favourable; fluorescence melt of hairpins on a sequencing array, two-state fit; conditions: sodium 0.088 M
Procedure, shortened: (§1)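 To match UV melts, fitted temperatures were raised by 9.35 °C. These fits were bootstrapped two-state models that gave melting temperature and folding enthalpy, combined by inverse variance over four replicates. The input was normalised Cy3 fluorescence of library hairpins with annealed Cy3 and quencher oligos on a sequenced MiSeq flow cell, imaged in 50 mM Na-HEPES pH 8.0, 25 mM NaCl in 2.5 °C steps up to 60 °C.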

[2] = melting temperature; fluorescence melt of hairpins on a sequencing array, two-state fit, raised by 9.35 °C to match UV melts; conditions: sodium 0.088 M
Procedure, shortened: as §1

Row | Sequence | folding enthalpy [1] [kJ/mol] | Tm [2] [°C]
1 | AAGTCGAAAGACTT (((((....))))) | -76.5 | 52.6
2 | GAAAATGAAAATTTTC ((((((....)))))) | -96.6 | 38.6
3 | GATCATGTTAATGATC ((((((....)))))) | -170 | 56.2
4 | GCTGAGCGAAAGCTGCGC ((..(((....)))..)) | -79.6 | 54.7
5 | GCTAGGCGAAAGCGTTGC ((.(.((....)).).)) | -91.7 | 42
6 | GCGGAGCGAAAGCTTAGC ((..(((....)))..)) | -59.1 | 52.3
7 | GTACGCGAAAGCGAATAC ((((((....)))..))) | -35.9 | 31.9
8 | GTGACCCGAAAGGGACAC (((.(((....))).))) | -168 | 61.8
9 | CGCCCGGAAACGGAGCG ((((((....))).))) | -133 | 58.3
10 | GATCTCTAAGGAGATC ((((((....)))))) | -146 | 53.8
11 | CGAGCGGAAACGCTTCG ((((((....))).))) | -62.7 | 50.6
12 | GATCCAGGAAACTGGACC (.(((((....))))).) | -66.5 | 39.1
13 | GTTGTCGAAAGACGAAAC ((((((....)))..))) | -38 | 29.1
14 | GTGAACGAAAGTTAGCAC ((((((....)))..))) | -52.3 | 29.1
15 | GCAAAGCGAAAGCGTCGC ((.(.((....)).).)) | -99.2 | 60.2
16 | GATCACGAATGTGATC ((((((....)))))) | -157 | 67.7
17 | GATCATAGCTATGATC ((((((....)))))) | -198 | 50.7
18 | GATCTGGGAACAGATC ((((((....)))))) | -166 | 54.5
19 | GATGGGGGAAACCCCGTC ((.((((....)))).)) | -103 | 52.7
20 | GCCCACACGAAAGTGGGC (((..(((....)))))) | -110 | 68
21 | CGCGGACTACTCCGCG ((((((....)))))) | -129 | 69
22 | GCTTGAGGAAACTCAGGC ((.((((....)))).)) | -138 | 47.6
23 | GGTACTCGAAAGAGAACC (((.(((....))).))) | -125 | 49.8

Row | Sequence | folding enthalpy [1] [kJ/mol] | Tm [2] [°C]
24 | GGCAGCTCGAAAGAGGCC (((..(((....)))))) | -72.6 | 47.3
25 | GATCCCAGAAGGGATC ((((((....)))))) | -145 | 60.4
26 | GGATGTCGAAAGACTCC (((.(((....)))))) | -106 | 51.8
27 | GGGGTGGAAACACCCC ((((((....)))))) | -163 | 68.8
28 | GCGTATGAAAATACGC ((((((....)))))) | -150 | 63
29 | GGTTGTCGAAAGACACC (((.(((....)))))) | -108 | 53.1
30 | GCCACGGGAAACCGCAGC ((..(((....)))..)) | -72.9 | 34.1
31 | CGGATCCGGAAACGGCCG (((..(((....)))))) | -86.4 | 38.3
32 | GTCTCACGAAAGTGCGAC (((.(((....))).))) | -162 | 50.3
33 | GCACACACGAAAGTGTGC (((..(((....)))))) | -48.4 | 57.7
34 | GATCTCGCTCGAGATC ((((((....)))))) | -187 | 57.5
35 | GATCACCTAAGTGATC ((((((....)))))) | -163 | 56.4
36 | GGGAACGAAAGTTATCCC ((((((....)))..))) | -97.6 | 36.6
37 | GGCTACGAAAGTAATGCC ((((((....)))..))) | -94.6 | 46.9
38 | GCTTTGCGAAAGCAAGGC ((.((((....)))).)) | -89.1 | 62.1
39 | GTGAAGACGAAAGTCCAC (((..(((....)))))) | -77 | 41.6
40 | GAAAATGGAAACATTTCC (.(((((....))))).) | -71 | 28.6
41 | GGTGAGCGAAAGCTACC (((.(((....)))))) | -80.5 | 51.7
42 | GGACCCGCGAAAGCGTCC (((..(((....)))))) | -51.8 | 36.7
43 | GCATTCGCGAAAGCGTGC (((..(((....)))))) | -49.5 | 41.8
44 | GAAGATGGAAACATCTCC (.(((((....))))).) | -68.4 | 33.4
45 | GACAGACCGAAAGGTGTC (((..(((....)))))) | -81.5 | 44.3
46 | GCACCCGAAAGGGGCTGC ((((((....)))..))) | -75.1 | 65.3

Row | Sequence | folding enthalpy [1] [kJ/mol] | Tm [2] [°C]
47 | GCGTCCGAAAGGAACCGC ((((((....)))..))) | -85.1 | 48.5
48 | GTTATCGGAAACGGTAAC ((((.((....)).)))) | -112 | 44.9
49 | GATAAAGAAATTTATC ((((((....)))))) | -66.4 | 27.6
50 | GTGGAAGGAAACTTTCAC (((.(((....))).))) | -138 | 43.2
51 | GCCCGTCGAAAGACAGGC (((.(((....))).))) | -163 | 55.3
52 | GGGCCCGGAAACAGGCCC (((((.(....).))))) | -143 | 59.1
53 | GGGAAGCGAAAGCTCCCC (((.(((....))).))) | -90.8 | 61.5
54 | GATCTGCTTCCAGATC ((((((....)))))) | -140 | 48.5
55 | GTTCTCGAAAGAGAAAAC ((((((....)))..))) | -58.7 | 32.6
56 | GTTCGCCGAAAGGCAAAC (((.(((....))).))) | -75.7 | 46.9
57 | GAGAGAGGAAACTCTCTC (((((((....))))))) | -148 | 57.9
58 | GATGCTGGAAACAACATC ((((.((....)).)))) | -132 | 36.2
59 | CGCACGGAAACGTCCGCG ((((((....)))..))) | -79.9 | 41.2
60 | GATTGCGAAAGCACAATC ((((((....)))..))) | -45.3 | 32.7
61 | CGAGCACGGAAACGTTCG (((..(((....)))))) | -56.4 | 36.7
62 | GATCAGGGCCTGATC ((((((...)))))) | -285 | 53
63 | GCCAATCGAAAGATGGGC (((.(((....))).))) | -165 | 55.1
64 | GACAGCGAAAGCTGGGTC ((((((....)))..))) | -52 | 62
65 | GTGCCCGCGAAAGCGCAC (((..(((....)))))) | -56.7 | 45.5
66 | GATCGTATGTACGATC ((((((....)))))) | -158 | 56.8
67 | GTGAGACGAAAGTCGCAC (((.(((....))).))) | -133 | 64.5
68 | GCCCACGAAAGTGGAGGC ((((((....)))..))) | -64.9 | 52.5
69 | GCGCACGAAAGTGGTCGC ((((((....)))..))) | -57.6 | 53.4

Row | Sequence | folding enthalpy [1] [kJ/mol] | Tm [2] [°C]
70 | GATCGACGAAAGTCATC (((.(((....)))))) | -53.2 | 33.1
71 | GGCGGCGAAAGCCCTGCC ((((((....)))..))) | -84 | 53.6
72 | GATCCCCTGCGGGATC ((((((....)))))) | -141 | 58.2
73 | GATCCATCTCTGGATC ((((((....)))))) | -166 | 50.4
74 | GATCCTAAACAGGATC ((((((....)))))) | -132 | 49
75 | GAAAGGGCGAAAGCCTTC (((..(((....)))))) | -41.1 | 24.8
76 | GACCGTGGAAACACGATC ((.((((....)))).)) | -79.8 | 43.1
77 | GCAAAGCGAAAGCTCAGC ((..(((....)))..)) | -45.3 | 33.6
78 | GATCTTCCTCAAGATC ((((((....)))))) | -126 | 42
79 | GATCGGCACACCGATC ((((((....)))))) | -166 | 59
80 | GCACTGCGAAAGCGGGGC ((.(.((....)).).)) | -140 | 67.2
81 | GCGCACGGAAACGCACGC (((..((....))..))) | -131 | 42.2
82 | GCGCTTCGAAAGAACCGC (((.(((....))).))) | -133 | 46.4
83 | GGGGATGGAAACACCCCC ((((.((....)).)))) | -110 | 49
84 | GCCGTCGAAAGACAGGGC ((((((....)))..))) | -162 | 54.4
85 | GATCCGAGATCGGATC ((((((....)))))) | -177 | 56.4
86 | GGTGTAGCGAAAGCTACC (((..(((....)))))) | -38.9 | 49.1
87 | GATCGGTTCCCGATC ((((((...)))))) | -164 | 59.3
88 | CGTTTCGGAAACGAGACG (((.(((....))).))) | -104 | 49.1
89 | GAGCTAGAAATAGCTC ((((((....)))))) | -140 | 53.4
90 | GCCTTCGGAAACGAGGGC (((.(((....))).))) | -141 | 56.7
91 | GCAAACCGAAAGGTCTGC (((.(((....))).))) | -125 | 49.8
92 | GCTCTTGGAAACAAGGGC ((.((((....)))).)) | -161 | 50.6
